Screens: PubChem, several laboratories
LMPTP block: blocks human LMPTP phosphatase | P24666 | recombinant LMPTP-A, OMFP fluorogenic substrate, fluorescence intensity | inhibition, % at 20 µM | 360,000 tested, 0.22% active | AID 651560;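 active = compounds that cut the enzyme signal by at least half of the control window in the single-dose screen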;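 note: plate controls were DMSO wells with enzyme plus substrate for no effect and substrate without enzyme for full effect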
Target sequence (P24666 whole entry, looked up): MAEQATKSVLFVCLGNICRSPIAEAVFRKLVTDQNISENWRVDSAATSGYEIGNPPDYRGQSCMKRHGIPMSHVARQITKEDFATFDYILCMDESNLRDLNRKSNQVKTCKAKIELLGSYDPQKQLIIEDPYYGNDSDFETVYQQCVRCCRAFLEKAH
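Assay system: LMPTP-A, protein tyrosine phosphatase of low molecular weight / Medium: pH 6.0 Bis-Tris buffer with DTT and Triton X-100 / Schedule: 50 min enzyme reaction at room temperature, protected from light / Measured by: endpoint fluorescence intensity from OMFP dephosphorylation / Read-out basis: % inhibition relative to no-enzyme and uninhibited control wells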
DSG3 Ab inh: inhibitors of pemphigus antibody binding to human desmoglein-3 | binding (percent of control), % at 10 µM | AID 588358 | 310,000 tested, 0.48% active | DSG3-coupled beads, scFv-anti-DSG3-GFP binding, flow cytometry; active compounds read low;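 active = binding more than 3 SD below its plate's average and above zero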;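 note: hits lower antibody fragment binding to DSG3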
SUMO1 PPI mod: alters human SUMO1 binding to SIM partners; SUMO1 binding to a labelled peptide, TR-FRET, 1 h; inhibition, % at 20 µM; 360,000 tested, 0.33% active; AID 602429; in the data active = inhibition above about 37%
Target sequence (P63165 whole entry, looked up): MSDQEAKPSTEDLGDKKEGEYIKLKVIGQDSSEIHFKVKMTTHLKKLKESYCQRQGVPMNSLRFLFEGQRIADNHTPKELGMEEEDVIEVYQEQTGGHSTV
STEP inh: inhibitors of human striatal-enriched phosphatase STEP; P54829; recombinant STEP, OMFP fluorogenic substrate, fluorescence; inhibition, % at 20 µM; 360,000 tested, 0.25% active;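 active = inhibition at 20 µM, scaled per plate between control wells, above about 37%, limit read from the data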;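 note: 0% = DMSO with enzyme and substrate and 100% = substrate only without enzyme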
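Measure: Control-normalized % inhibition with plate pattern correction | Test system: STEP phosphatase, cell-free reaction | Medium: pH 6.0 Bis-Tris with DTT and Tween 20 | Technique: Fluorescence, 480/540 nm | Times: Reaction 20 min, ambient temperature | Doses: Single compound dose of 20 µM, 1% DMSO final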
Scp1 inh: inhibitors of human Scp-1 phosphatase; Q9GZU7; Recombinant Scp1, phosphopeptide, malachite green phosphate absorbance; inhibition, % at 20 µM; 340,000 tested, 0.88% active; AID 493091;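 active = inhibition above about 50% at 20 µM, limit read from the data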;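 note: plate controls were DMSO wells with enzyme for no effect and wells lacking enzyme for full effect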
Target sequence (Q9GZU7 76-261 limits assumed): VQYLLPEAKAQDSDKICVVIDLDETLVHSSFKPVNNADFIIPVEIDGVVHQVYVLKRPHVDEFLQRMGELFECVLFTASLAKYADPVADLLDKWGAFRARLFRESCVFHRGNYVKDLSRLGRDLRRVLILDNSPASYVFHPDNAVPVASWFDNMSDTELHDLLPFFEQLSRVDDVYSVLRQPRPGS
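Times: enzyme reaction 45 min at room temperature, colour 5 min, stabilisation 30 min. Material: SCP-1 catalytic fragment, aa 76-261. Medium: Acidic Tris acetate buffer with magnesium and detergent. Signal: colorimetric free-phosphate detection, absorbance 630 nm. Read-out basis: % inhibition of SCP-1 phosphate liberation. Reagent: Phosphorylated 17-residue peptide substrate.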
Active calls of the source: *; ? = inconclusive; . = no result shown. A selection: hits, their analogues and other compounds. The true share with any hit is near 1.7%.

SMILES	LMPTP block	DSG3 Ab inh	SUMO1 PPI mod	STEP inh	Scp1 inh
O=C(Nc1ccc2c(c1)C(=O)N(c1ccccc1)C2=O)c1cccs1	0.6	86.6*	31.4	-2.3	-3.3
C=C(C)CNC(=S)N1CCN(C(c2ccccc2)c2ccccc2)CC1	0.5	90.5	44.0*	-0.4	-10.4
O=C(O)c1cccc(S(=O)(=O)N2CCN(C(c3ccccc3)c3ccccc3)CC2)c1	0.5	90.5	1.3	0.9	36.7
c1ccc2sc(NC3=NCN(CCN4CCOCC4)CN3)nc2c1	-2.0	77.5*	-2.0	-1.0	-6.2
Cc1nn(-c2ccccc2)c2nc(-c3ccco3)cc(C(=O)O)c12	-0.4	101.3	29.1	-3.0	13.1
CC1CCN(CC(=O)Nc2ccc(S(=O)(=O)N3C(C)CCCC3C)cc2)CC1 (stereo not given)	-0.9	116.5	5.7	-2.0	-7.3
COc1ccc(NC(=O)N(C)C[C@H]2Oc3ccc(NS(=O)(=O)c4cccs4)cc3C(=O)N([C@H](C)CO)C[C@@H]2C)cc1	-0.7	98.6	6.6	1.2	7.5
CCC(CO)Oc1cc(NC(=O)c2cccc(OC)c2)c2ncn(C(C)C)c2c1 (stereo not given)	0.4	104.2	60.8*	4.4	0.8
N#CC(C#N)=C1NC(N)=C(C#N)C(c2ccccc2)=C1C#N	2.6	93.7	40.5*	2.4	.
CCc1ccc(N(CC(=O)NC(C)C)C(=O)CCC(=O)Nc2ccccn2)cc1	-1.7	121.5	-1.5	-2.7	-5.2
C#CCOCCOCCOCCNc1nc(N2CCN(C(=O)CCCCCCCCCCNC(=O)[C@H](CCCCN)n3cc(C[C@@H](C)CC)nn3)CC2)nc(N2CCN(C(=O)CCCCCCCCCCNC(=O)[C@H](CCCCN)n3cc(C[C@@H](C)CC)nn3)CC2)n1	3.5	125.6	66.6*	12.5	53.0*
O=C(c1cc(F)ccc1F)C1CCCN(C(=O)c2ccc3nccnc3c2)C1 (stereo not given)	0.3	125.5	-3.7	3.5	-3.5
COC(=O)C1CC(O)CN1S(=O)(=O)c1ccc2ccccc2c1 (stereo not given)	-2.2	98.8	-0.4	-2.5	-9.8
Cc1noc(C)c1CSCC(=O)Nc1cc(S(=O)(=O)N2CCOCC2)ccc1OCC(F)(F)F	-0.8	76.4*	-2.6	3.2	-4.9
Cc1csc(NC(=O)c2cn3ccccc3n2)n1	0.5	100.8	-0.3	-0.4	-12.3
O=C(O)CCN1C(=O)/C(=C/c2ccc(-c3nc4ccccc4s3)o2)SC1=S	3.0	98.4	91.0*	69.8*	46.0
Cc1sc(NC(=O)CSc2nnc3scc(-c4ccccc4)n23)c(C#N)c1C	1.2	84.2*	44.6*	1.7	-6.4
Cn1c(C(=O)N2CCN(c3ccc([N+](=O)[O-])cc3)CC2)cc2c(=O)[nH]c3ccccc3c21	33.2	71.6*	11.6	3.6	-1.4
CC1(O)C(c2ccccc2)=Nc2ccccc21 (stereo not given)	-1.4	104.7	-8.3	0.6	.
O=C(NCC(c1cccs1)N1CCOCC1)c1cc(S(=O)(=O)N2CCOCC2)ccc1Cl (stereo not given)	-1.5	?	4.8	-1.1	-3.4
Cc1ccc(C)c(NC(=S)NC2CC3CCC(C2)N3Cc2ccco2)c1 (stereo not given)	-1.7	79.9*	-2.6	2.4	-2.7
Cc1cccc(C)c1NC(=O)c1ccc2sc([C@@H]3O[C@H](CO)[C@H](O)[C@H](O)[C@H]3O)nc2c1	-1.4	.	-0.3	-4.9	.
O=C(Nc1cccc(Cl)c1)c1cc(N=Nc2ccc([N+](=O)[O-])cc2Cl)ccc1O	12.5	102.2	100.2*	31.9	70.6*
CC1NC(=O)NC1CCCCC(=O)O (stereo not given)	-1.5	100.3	3.3	0.3	-2.6
Cc1cc(C)n2nc(SCC(=O)N/N=C/c3ccc(F)cc3)nc2n1	-1.7	112.0	50.7*	-4.3	3.1
SMILES	LMPTP block	DSG3 Ab inh	SUMO1 PPI mod	STEP inh	Scp1 inh
CC(C)Cn1c(=O)c2ccccc2n2c(CCC(=O)NCC3CCCO3)nnc12 (stereo not given)	-0.7	89.6	-1.2	-2.0	-1.4
CCSc1ccc([C@@H]2[C@H]3C(=O)N(CC)C(=O)[C@H]3[C@]3(C(=O)OC)CCCCN23)cc1OC	2.4	116.7	7.2	0.7	0.6
CCN(CC)Cc1cc(Nc2c3ccccc3nc3c4ccccc4n(C)c23)cc(CN(CC)CC)c1O	76.8*	97.8	-46.9	2.6	-7.6
CS(=O)(=O)c1cccc(C(=O)N(CCc2ccccc2)Cc2cccs2)c1	-0.4	118.7	-1.9	0.6	-6.4
Cc1ccc(-n2sc3ccccc3c2=O)cc1	0.0	.	1.8	-2.8	63.7*
CC(=O)Oc1ccccc1/C=C/c1ccc2ccccc2[n+]1C	-0.9	98.2	-29.1	-2.8	16.8
O=C1CC(c2ccco2)Cc2nc(Nc3nc(-c4ccccc4)c4ccccc4n3)ncc21 (stereo not given)	61.3*	80.8	5.3	2.3	25.3
CCCNC(=O)C(Cc1ccccc1)NC(=O)c1ccc(-c2ccccc2)cc1 (stereo not given)	-1.7	108.5	1.0	-0.3	-5.0
O=C(CC1S/C(=N\S(=O)(=O)c2ccc(F)cc2)N(c2ccccc2)C1=O)Nc1ccccc1 (stereo not given)	1.1	79.3*	-1.9	-2.0	-10.7
Cc1ccc(OCc2nnc(SCC(=O)Nc3ncc(C)s3)o2)cc1	-0.9	.	2.1	-1.7	-3.3
CSc1ccc(C(=S)N2CCCCCC2)cc1	0.7	98.2	2.5	6.5	1.2
CC(C)CCOc1ncnc2c1sc1nc3c(cc12)CSC(C)(C)C3	0.1	116.4	44.2*	-0.8	-4.3
COc1cc(/C=C/C=C2/CC/C(=C/C=C/c3ccc(O)c(OC)c3)C2=O)ccc1O	13.1	35.7*	10.7	-7.7	39.3
CCc1c(C)nc2c(C#N)c(C)[nH]n2c1=O	-0.4	107.8	54.0*	-2.2	-3.3
COc1ccccc1S(=O)(=O)N1CCNC(=O)C1	-1.5	120.3	-2.1	3.1	-15.3
COc1cc2c(cc1OC)C(=O)C(Br)CC2 (stereo not given)	6.4	95.4	111.4*	3.8	.
C#CCOCCOCCOCCNc1nc(N2CCN(C(=O)CCCCCCCCCCNC(=O)[C@H](CCCCN)n3cc(C)nn3)CC2)nc(N2CCN(C(=O)CCCCCCCCCCNC(=O)[C@@H]([C@H](C)CC)n3cc(CCCCCN)nn3)CC2)n1	3.7	150.0	50.7*	7.8	.
O=C1NC(=S)SC1=Cc1ccccn1	0.0	.	-12.5	1.0	.
O=C1C(C2=C(O)c3ccccc3C2=O)=Nc2ccccc21	0.7	.	-5.6	27.1	51.7*
C[C@@H]1CN([C@@H](C)CO)C(=O)c2cccc(NS(C)(=O)=O)c2O[C@H]1CN(C)Cc1ccc(C(=O)O)cc1	-0.9	103.4	-2.6	2.8	-7.7
CC(Oc1cccc(Cl)c1)C(=O)Nc1ccncc1 (stereo not given)	-2.0	80.7	2.2	-0.5	1.2
O=C(OCCNc1nc(-c2ccccc2)nc2ccccc12)c1ccncc1	62.3*	101.7	2.4	-2.5	-1.1
Cc1cc2nc3ccc(=[N+](C)C)cc-3sc2cc1N	32.3	82.5	54.5*	3.3	-27.9
S=c1[nH]nc(-c2ccco2)n1-c1ccccc1Cl	-2.9	.	0.8	-1.7	-13.8
